Bioassay records: PubChem, several laboratories
Pf gamet viab: late stage P. falciparum gametocyte viability inhibitors, primary screen, ATP luminescence, HTS. AID 743093, 2013. 150,000 compounds, 0.065% hits. inhibition, % at 10.9 µM. P. falciparum stage V gametocytes, 24 h;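 active = inhibition above the mean plus 3 SD of compounds within the control limits, set per campaign, cut at about 38% in these data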
Wee1 degr inh: Wee1 degradation inhibitors, primary screen, cell-based, HeLa, Wee1K328M-luciferase, luminescence | Wee1-like protein kinase (Homo sapiens), P30291 | HeLa Luc-Wee1K328M stability; 100% = proteasome inhibitor MG132 effect | reporter increase, % at 5 µM | 220,000 compounds, 1.2% hits | AID 1321, 2008;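 active = activation above the mean of all tested compounds plus 3 SD, set per screening run, cut at about 8.8% in these data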;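 note: cells exposed to compound for 20 h before luminescence read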
Hsp70 act: Hsp70 transcriptional activators, primary screen, cell-based, HeLa, Hsp70 promoter luciferase, luminescence, 10 µM; HeLa Hsp70 promoter luciferase reporter; scaled: vehicle 0, proteasome-inhibitor control 100%; activation, % at 10 µM; 200,000 compounds, 0.04% hits; AID 1203, 2008;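 active = activation above the mean across all tested compounds plus 3 SD, cutoff set per campaign, cut at about 5.5% in these data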
Mdm2 ligase inh: MDM2-luciferase reporter signal enhancers, primary screen, MDM2 E3 ligase inhibitor project, cell-based, luminescence, 1536-well; cell-based MDM2 ubiquitination luciferase reporter, 2 h; 0 = plate control, 100 = twice control, blank-subtracted; signal enhancement, % at 5 µM; 210,000 compounds, 0.11% hits;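 active = signal enhancement of 30% or more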;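 note: luminescence tracks abundance of the self-degrading MDM2-luciferase fusion protein; higher signal means inhibition of MDM2 E3 ligase activity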
Target sequence (Q00987 whole entry, looked up, the tested form may be a part): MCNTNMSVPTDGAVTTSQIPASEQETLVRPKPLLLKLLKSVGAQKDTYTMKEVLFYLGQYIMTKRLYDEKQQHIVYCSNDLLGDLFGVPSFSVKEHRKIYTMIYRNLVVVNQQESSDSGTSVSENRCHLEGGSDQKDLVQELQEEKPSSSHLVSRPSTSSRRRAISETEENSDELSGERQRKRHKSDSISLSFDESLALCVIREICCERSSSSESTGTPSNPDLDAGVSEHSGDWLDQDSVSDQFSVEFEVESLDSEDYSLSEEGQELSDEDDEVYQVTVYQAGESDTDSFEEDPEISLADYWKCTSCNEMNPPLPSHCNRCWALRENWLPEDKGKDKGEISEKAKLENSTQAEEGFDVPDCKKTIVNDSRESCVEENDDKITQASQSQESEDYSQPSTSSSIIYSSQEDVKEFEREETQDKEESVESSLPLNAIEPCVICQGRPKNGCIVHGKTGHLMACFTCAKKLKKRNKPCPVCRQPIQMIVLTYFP
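Assay system: mammalian cells stably expressing self-ubiquitinating, self-degrading MDM2 E3–luciferase fusion. Quantity: 2000 cells in each well. Medium: DMEM culture medium. Compound dosing: single-point 5 µM. Timing: cell settling 4 h, compound treatment 2 h, both 37 °C. Technique: luciferase luminescence. Read-out basis: percent signal gain over controls, blank-subtracted. Benchmarks: plate controls and plate blanks.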
Large screens that a line does not name were inactive; ! = a repeat was not active. Shown are actives, neighbours in structure and some others; about 1.3% of the full set was active somewhere.

Cc1cc(C)c2c3c(sc2n1)C(=O)N(c1ccccc1C)CC(=O)N3	Wee1 degr inh 9.5 (no result: Hsp70 act)
Cc1ccc2[nH]c(C(=O)O)c(-c3ccccc3)c2c1	none
CC(=O)NS(=O)(=O)c1ccc(NC(=O)COc2ccc(C(=O)c3ccccc3)cc2)cc1	Wee1 degr inh 10.4
CCOc1ccc2nc(SC3CC(=O)N(c4cccc(OC)c4)C3=O)sc2c1 (centres undefined)	Wee1 degr inh 9.1
COc1cc2c(cc1OC)CN(C(=O)c1ccc(Br)o1)CC2	none (no result: Hsp70 act)
COc1ccc(OC)c(Nc2nc(NCc3ccco3)nc(N)c2[N+](=O)[O-])c1	Wee1 degr inh 8.9 (no result: Hsp70 act)
CN(C)c1nc(Oc2ccc(C(=O)OCC(=O)Nc3ccccc3)cc2)nc(N(C)C)n1	Wee1 degr inh 9.1 (no result: Pf gamet viab)
O=C(Nc1cnccn1)Nc1cccc(Cl)c1Cl	none
COc1cccc2sc(Nc3nc(-c4ccncc4)cs3)nc12	Pf gamet viab 50
O=C1NC(c2cccs2)Nc2sc3c(c21)CCCC3 (centres undefined)	Wee1 degr inh 8.9
COc1ccc(CC(=O)NNC(=O)CCC(=O)Nc2cc(C)ccc2C)cc1	none
CCOc1ccc2nc(SC3CC(=O)N(c4ccccc4)C3=O)sc2c1 (centres undefined)	none (no result: Pf gamet viab)
CNC(=S)Nc1cc(OC)c(NC(=O)c2ccco2)cc1OC	Wee1 degr inh 9.9
O=C(c1ccc(Cn2cc([N+](=O)[O-])cn2)o1)N1N=C(C(F)F)CC1(O)C(F)F (centres undefined)	none (no result: Pf gamet viab)
CCc1c(C)c(C#N)c2nc3ccccc3n2c1-n1nc(C)cc1C	none (no result: Pf gamet viab)
COC(=O)c1ccc(COc2ccccc2/C=C(\C#N)C(=O)Nc2c(C)cccc2C)cc1	none
O=C(Cn1nnc(-c2ccccc2Cl)n1)N/N=C/c1ccc2c(c1)OCO2	Wee1 degr inh 12
Cc1ccc(C)c(OCc2nnc(NC(=O)c3ccc4c(c3)OCO4)s2)c1	Wee1 degr inh 11 (no result: Hsp70 act, Mdm2 ligase inh)
CCOC(=O)c1cc2c(ccc3ccccc32)oc1=O	Pf gamet viab 48
O=C(Nc1nncs1)c1ccc(S(=O)(=O)c2ccccc2)cc1	Wee1 degr inh 9.3
COc1ccc(NC(=O)C2C3CC/C=C\CCC32)cc1 (centres undefined)	none (no result: Hsp70 act)
CSc1nc2ccccc2cc1/C=C(\C#N)c1ccccc1	none
Cc1ccc(-c2nc(C#N)c(N3CCCCC3)o2)cc1	Wee1 degr inh 9.7 (no result: Pf gamet viab)
CN(C)c1ccc(C(=S)NC2CCCCC2)cc1	Wee1 degr inh 10
O=C(Nc1nc2ccccc2s1)C1CCCO1 (centres undefined)	none
O=C(Nc1ccccc1)Nc1cc(Cl)cc(Cl)c1	none (no result: Pf gamet viab)
Cc1ccc(Cc2nc(-c3ccncc3)no2)cc1	Wee1 degr inh 9.7
O=C(Nc1ccc(F)cc1)c1ccccc1NS(=O)(=O)N1CCCC1	none
O=C(O)CCC(=O)c1ccc2c(c1)CCCC2	Wee1 degr inh 15
CCCCn1c(N)c(N(CC)C(=O)C(c2ccccc2)c2ccccc2)c(=O)[nH]c1=O	none
CN1CCN(Cn2cc(/C=C/C(=O)c3ccccc3)c3ccccc32)CC1	Wee1 degr inh 10 (no result: Pf gamet viab)
CCOC(=O)Cn1c(=NC(=O)CSC(C)=O)sc2cc(OC)ccc21	none (no result: Mdm2 ligase inh)
COc1cc2c(C(=O)OCCN(C)C)c(CSc3ccccc3)n(C)c2cc1Br	Wee1 degr inh 10
COCCn1c(SCC#N)nnc1-c1ccccc1O	none (no result: Pf gamet viab)
Cn1cccc1/C=C(\C#N)c1ccccc1	none
CCn1c(CN2CCN(Cc3ccc(C)cc3)C(CCO)C2)nc2ccccc21 (centres undefined)	none (no result: Pf gamet viab)
COc1ccccc1NC(=O)c1ccccc1NC(=O)c1cc(Cl)ccc1NC(=O)c1ccco1	Pf gamet viab 39
CCOC(=O)N1C/C(=C\c2ccccc2)C(=O)/C(=C/c2ccccc2)C1	Mdm2 ligase inh 46 (no result: Pf gamet viab, Hsp70 act)
Cc1cc(-c2n[nH]c(=S)o2)c(C)n1-c1ccccc1	none
CCc1c(C)c(C#N)c2nc3ccccc3n2c1Cl	Mdm2 ligase inh 43.9 (no result: Pf gamet viab)
COc1ccccc1/C=C/C(=O)OCC(=O)c1c(N)n(C)c(=O)n(C)c1=O	none
CN=c1scc(-c2c[nH]c3ccccc23)n1C	Wee1 degr inh 12 (no result: Pf gamet viab)
NS(=O)(=O)c1ccc(N2CCCC2=O)c([N+](=O)[O-])c1	Pf gamet viab 38.2
COc1ccc(N2CCN(C(=S)NCCc3ccccc3)CC2)cc1	Wee1 degr inh 9.4 (no result: Pf gamet viab, Mdm2 ligase inh)
CC(C)Cn1c(-c2ccc(Br)o2)n[nH]c1=S	none
CCC(C(=O)OC(C)C)c1ccc2ccccc2c1 (centres undefined)	none (no result: Wee1 degr inh, Hsp70 act, Mdm2 ligase inh)
CCOC(=O)Nc1ccc(C(=O)Oc2ccccc2)c(O)c1	Wee1 degr inh 10 (no result: Pf gamet viab)
COc1cc(C(=O)NC(CCSC)C(=O)OCc2cc([N+](=O)[O-])cc3c2OCOC3)cc(OC)c1OC (centres undefined)	Wee1 degr inh 9.6 (no result: Pf gamet viab)
Cc1ccc(S(=O)(=O)N2CCN(Cc3ccccc3)CC2)c(C)c1N(C)S(=O)(=O)c1ccccc1	Pf gamet viab 42
CSc1ccc(-c2nnn(CC(=O)NCc3ccccc3)n2)cc1	none
Cc1ccc(S(=O)(=O)N(C)CCCC(=O)NC(C)(C)CO)cc1	none
CNC(=S)Nc1ccc(OCc2ccccc2)cc1	none
CCCCCN(C(=O)NC(=O)Nn1cnnc1)S(C)(=O)=O	Wee1 degr inh 9.9 (no result: Pf gamet viab)
CCOC(=O)c1cccc(-n2c(-c3ccc(OC)cc3)nc3nc4ccccc4nc32)c1	none (no result: Pf gamet viab)
CCOC(=O)C1=NN(C(=O)c2ccccc2)C(O)(c2ccc(C)cc2)C1 (centres undefined)	Wee1 degr inh 15 (no result: Pf gamet viab)
COc1ccc2ccccc2c1-c1sc(Nc2ccccc2)n[n+]1-c1ccc(F)cc1	none (no result: Wee1 degr inh, Hsp70 act, Mdm2 ligase inh)
C/C(=N\Nc1nc(C)c(C)s1)c1ccc([N+](=O)[O-])cc1	none
COCCNC(=O)[C@H](C)[C@H]1C[C@]1(C)[C@H](NC(=O)OCc1ccccc1)c1ccccc1	Wee1 degr inh 9.1 (no result: Pf gamet viab, Mdm2 ligase inh)
Oc1ccc2ccccc2c1N=Nc1ccc(F)cc1	Wee1 degr inh 22! (no result: Hsp70 act)
O=C(Nc1ccncc1)Nc1ccncc1	Mdm2 ligase inh 40.7
Cc1ccc(OCC(=O)Nc2cc(S(=O)(=O)N3CCOCC3)ccc2Cl)c([N+](=O)[O-])n1	none (no result: Hsp70 act, Mdm2 ligase inh)
